# Sampled rows, rich in hits. Any-hit rate of the full collection: about 4.5%.
# XBP1 UPR activ = adaptive UPR (XBP1) activation; CHO-XBP1 luciferase reporter, IRE1-XBP1 UPR activation, luminescence; percent of tunicamycin response, DMSO as zero; activation, % at 20 µM; 0.33% of 330,000 active;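 active = versus positive control, 20 µM dose yields 30% or more activation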
#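 Assay system: CHO-XBP1 luciferase reporter cells; Schedule: 6 h treatment, 37 °C; Detection: glow luminescence from Steady-Glo reagent; Benchmarks: high control tunicamycin 10 µg/mL final, low control DMSO vehicle only.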
# CHOP inhibitor = CHOP inhibition in unfolded protein response | AID 2732 | 3.8% of 220,000 active | CHO-K1 CHOP-promoter luciferase, tunicamycin-induced, 15-18 h | inhibition, % at 10 µM;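 active = compounds that reduced the stress-induced luciferase reporter signal by more than about 70% of percent inhibition, limit read from the data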
# p97 ATPase inh = human p97 ATPase inhibition | recombinant p97 ATPase, Kinase-Glo ATP luminescence, 3 h | inhibition, % at 8 µM | 0.42% of 220,000 active; in the data active = inhibition above about 15%
# Target sequence (P55072 whole entry, looked up): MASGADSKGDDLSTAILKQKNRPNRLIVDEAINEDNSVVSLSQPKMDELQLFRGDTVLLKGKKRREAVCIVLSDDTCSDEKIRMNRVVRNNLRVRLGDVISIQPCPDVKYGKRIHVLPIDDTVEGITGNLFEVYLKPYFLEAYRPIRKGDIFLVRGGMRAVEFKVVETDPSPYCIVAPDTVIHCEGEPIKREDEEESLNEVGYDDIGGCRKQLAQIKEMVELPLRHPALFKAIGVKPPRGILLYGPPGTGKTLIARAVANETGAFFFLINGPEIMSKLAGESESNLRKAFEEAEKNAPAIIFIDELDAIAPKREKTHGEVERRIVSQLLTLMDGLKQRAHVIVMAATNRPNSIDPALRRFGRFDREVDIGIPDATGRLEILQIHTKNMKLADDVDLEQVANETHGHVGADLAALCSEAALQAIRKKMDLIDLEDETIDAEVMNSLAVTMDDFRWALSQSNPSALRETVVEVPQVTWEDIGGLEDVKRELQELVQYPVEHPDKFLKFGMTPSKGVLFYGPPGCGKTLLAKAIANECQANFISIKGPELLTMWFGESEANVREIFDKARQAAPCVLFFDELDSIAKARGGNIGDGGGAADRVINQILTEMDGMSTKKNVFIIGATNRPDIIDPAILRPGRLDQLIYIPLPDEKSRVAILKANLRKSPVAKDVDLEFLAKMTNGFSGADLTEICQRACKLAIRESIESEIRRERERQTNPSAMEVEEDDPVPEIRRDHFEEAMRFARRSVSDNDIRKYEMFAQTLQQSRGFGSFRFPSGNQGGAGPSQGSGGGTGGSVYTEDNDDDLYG
# PfM18AAP inh = blocks P. falciparum M18 aspartyl aminopeptidase; recombinant PfM18AAP, H-Glu-NHMec fluorogenic cleavage; inhibition, % at 7.35 µM; 1.2% of 290,000 active; AID 1822;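 active = inhibition above the campaign mean inhibition over all tested compounds plus 3 SD, cut at about 28% in these data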
# HCV NS3 hel inh = inhibitors of Hepatitis C virus NS3 helicase | inhibition, % at 10.9 µM | 0.56% of 290,000 active | NS3 helicase DNA unwinding, Cy5 molecular beacon fluorescence | AID 1800;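 active = inhibition above the mean of all tested compounds plus 3 SD, set per campaign, cut at about 35% in these data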
#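 Compound dosing – single dose, 10.9 µM nominal final, DMSO 0.8% final · System – NS3 helicase fragment of HCV · Buffer or medium – MOPS pH 6.5, MgCl2, DTT, Tween20, BSA · Signal – Cy5 beacon fluorescence read at start and 1 h · Also added – annealed dual-labelled DNA beacon duplex, ATP-started · Schedule – 1 h at 25 °C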
# UPR CHOP act = activators of apoptotic arm of unfolded protein response (CHOP) | CHO-CHOP luciferase reporter, UPR activation, luminescence; percent of tunicamycin response over DMSO baseline | activation, % at 10 µM | 0.34% of 330,000 active | AID 449763;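 active = at 10 µM dose, activation of 40% or more, normalized to positive control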
#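 Assay system: CHO cells with stable CHOP pathway luciferase reporter; Buffer or medium: F12 plus 10% serum; Times: 16-18 h cell attachment, then 6 h compound exposure, 37 °C; Signal: luciferase luminescence; Read-out basis: percent activation relative to tunicamycin control; Control set: tunicamycin high control, DMSO low control.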
# NS3 hel confirm = HCV NS3 helicase inhibition, confirmation assay. shares compounds with HCV NS3 hel inh. NS3 helicase DNA unwinding, Cy5 molecular beacon fluorescence. inhibition, % at 10.9 µM. 31% of 1,600 active. AID 1943;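 active = inhibition above the mean of all tested compounds plus 3 SD, cutoff set per campaign, cut at about 36% in these data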
# DNA FID counter = displaces DNA intercalator in HCV helicase counter-screen. DNA fluorescent intercalator displacement, fluorescence. 4% of 1,600 active. inhibition, % at 7.9 µM. AID 1945. shares compounds with HCV NS3 hel inh; in the data active = inhibition above about 37%;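 also: higher means more displacement of ethidium bromide from the DNA hairpin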
# DNA FID DR = displaces fluorescent intercalator from DNA, HCV helicase counter-screen. 120 tested, under 10 active. fluorescent intercalator displacement from DNA, fluorescence. AID 2172. shares compounds with HCV NS3 hel inh. IC50, µM; call rule not given here
# Numbers stand for hits; . = inactive; / = not tested or not shown.
SMILES,XBP1 UPR activ,CHOP inhibitor,p97 ATPase inh,PfM18AAP inh,HCV NS3 hel inh,UPR CHOP act,NS3 hel confirm,DNA FID counter,others
O=C1CS/C(=N\N=C\c2ccco2)N1c1ccccc1,.,.,.,.,41.3,.,.,.,
Nc1c(C(=O)NC2CC2)sc2nc3c(c(-c4ccco4)c12)CC/C3=C/c1ccco1,/,.,28.4,.,68.9,/,99.2,.,DNA FID DR=.
Cc1cc[n+](-c2[nH]c(=O)sc2/C=N/N=C(\[O-])c2ccccc2)cc1C,/,.,.,.,.,/,/,/,
Oc1c(Cl)cc(Cl)cc1/C=N/NC(=S)NC1CC2C=CC1C2 (configuration not stated),.,.,.,.,48,.,52,.,DNA FID DR=.
Cc1ccnc(N/C=C(/NC(=O)c2ccccc2)C(=O)N/N=C\c2ccc(Cl)cc2)n1,.,.,.,.,.,.,/,/,
CCCNc1c(F)c(F)c2c(C)c3ccccc3nc2c1F,.,.,.,.,41.0,.,.,.,
O=C(CC1SC(=O)N(c2ccccc2)C1=O)Nc1ccccc1 (configuration not stated),.,.,.,.,38,.,.,.,
O=C(Cc1cc(=O)[nH][nH]1)N/N=C/C=C/c1ccccc1,.,.,.,.,40.0,.,.,.,
CCc1ccc2c(COC(=O)C3CC(=O)N(CCc4ccccc4)C3)cc(=O)oc2c1 (configuration not stated),.,/,/,/,/,.,/,/,
COCCCn1c(=S)[nH]c2sc3c(c2c1=O)CCCC3,.,/,/,.,.,.,/,/,
COc1cccc(NC(=S)NC(=O)/C=C/c2ccco2)c1,.,/,/,.,.,.,/,/,
COc1cc(NC(=O)C(=O)NNC(=O)C2CCCCC2)c(OC)cc1Cl,.,85,.,.,36,.,.,.,
COc1ccc(/C=C2\CCC/C(=C\C=N\N(C)C)C2=O)cc1,.,.,.,.,.,.,/,/,
COc1cccc(/C=N/NC(=O)c2oc3nc(-c4ccccc4)cc(-c4ccco4)c3c2N)c1,.,.,.,.,39,.,.,.,
Cc1cc(/C=N/NC(=O)C(O)(c2ccccc2)c2ccccc2)c(C)n1-c1ccc(C(=O)O)cc1,.,.,.,.,39,.,.,.,
Cn1cccc1Cc1nnc(SCC(=O)NCc2ccco2)n1CCc1ccccc1,.,.,.,.,36.3,.,.,.,
O=C1C(=Cc2ccc(Br)o2)C(=O)c2ccccc21,/,.,.,.,45,/,85,.,
Nc1c(C(=O)Nc2ccccc2F)sc2nc(-c3ccco3)ccc12,.,.,.,.,59,.,74,.,DNA FID DR=.
O=C(NNC(=O)c1cc([N+](=O)[O-])ccc1Cl)c1cccnc1,.,/,/,.,.,.,/,/,
COc1ccccc1N1CCN(S(=O)(=O)CCNC(=O)c2cccc(F)c2)CC1,.,/,/,/,/,.,/,/,
COc1ccccc1Cc1nc(-c2cccnc2)no1,.,.,.,.,.,.,/,/,
COc1ccccc1OCC(=O)Nc1nnc(-c2ccco2)s1,/,.,.,.,.,/,/,/,
O=C(N/N=C/c1ccco1)c1cc(-c2ccccc2)nc2ccccc12,.,/,/,.,.,.,/,/,
CC(=O)c1cccc(Nc2nc(-c3cccnc3)cs2)c1,.,/,/,.,44,.,.,.,
COc1ccc([C@@H]2C[C@@H](c3ccccc3)Oc3c(C)ccc(C(C)C)c32)cc1,.,/,/,/,/,.,/,/,
SMILES,XBP1 UPR activ,CHOP inhibitor,p97 ATPase inh,PfM18AAP inh,HCV NS3 hel inh,UPR CHOP act,NS3 hel confirm,DNA FID counter,others
CCOC(=O)c1cnc2c(ccc3ccccc32)c1NCCN(C)C,.,/,/,.,36.0,.,.,75.2,
O=C(Nc1cccnc1)c1cccc(-c2cc3ccccc3oc2=O)c1,.,.,.,.,.,.,/,/,
Cc1cc(C(=O)O)ccc1-n1c(C)ccc1C,.,.,.,.,78,.,90,.,
O=C(COc1ccc(Br)cc1)Nc1ccccc1C(=O)NC1CC1,.,/,/,/,/,.,/,/,
O=C1NC(=O)/C(=C\c2ccccc2Oc2ccc(F)c(F)c2)S1,.,.,.,.,55,.,.,.,
CCN(CC)CCN1C(=O)C(=O)/C(=C(/O)c2ccc(S(=O)(=O)N3CCOCC3)cc2)C1c1ccc(C(C)(C)C)cc1 (configuration not stated),.,/,/,.,46,.,.,.,
CC(C(=O)O)N1C(=O)/C(=C/C=C/c2ccco2)SC1=S (configuration not stated),.,/,.,.,51,.,81,.,
CC1(C)CC(=O)C2=C(C1)N(c1ccc(F)cc1)C(=O)C2(NC(=O)c1ccccc1)C(F)(F)F (configuration not stated),.,.,.,.,49,.,.,.,
CCOc1ccc(/C=C/c2[nH]c(=O)[nH]c(=O)c2[N+](=O)[O-])cc1,.,/,/,.,.,.,/,/,
Cc1ccc(C=Nc2ccc(N(C)C)cc2)o1,.,.,.,.,39.2,.,.,.,
Cc1ccc(C)c(/C=C/C(=O)c2ccccc(=O)c2O)c1,/,93,.,.,38,/,77,.,DNA FID DR=.
Cc1cc(C(=O)N(C)Cc2c(F)cccc2Cl)c2ccccc2n1,.,/,/,.,.,.,/,/,
CCOC(=O)C1Nc2ccc(C(=O)O)cc2C2C=CCC12 (configuration not stated),.,/,/,.,54,.,67,.,
CCOC(=O)c1ccc(N2C(=O)c3n[nH]c(-c4ccco4)c3C2c2ccc([N+](=O)[O-])cc2)cc1 (configuration not stated),.,.,.,.,38,.,.,.,
CC(C)CCN(C(=O)c1cc(=O)[nH]c2ccccc12)c1c(N)n(Cc2ccccc2)c(=O)[nH]c1=O,.,/,/,/,/,.,/,/,
O=C(O)CC(c1cccc2ccccc12)n1cccc1 (configuration not stated),.,.,.,.,66.8,.,.,.,
COc1ccc(-n2cc(C#N)c(=O)[nH]c2=O)cc1,.,.,.,.,.,.,/,/,
COc1ccc(/C=C2\N=C(C)OC2=O)cc1OC,.,/,/,.,38,.,.,.,
Cc1cccc(OCC(=O)Nc2nnc(-c3ccco3)s2)c1,.,.,.,.,41,.,.,.,
O=C(CSc1ccc(F)cc1)NCCSc1ccccc1,.,.,.,.,.,.,/,/,

# Compound activity: PubChem BioAssay, several laboratories
